From ChEMBL document CHEMBL1151442, “Genetic and phenotypic identification of fusidic acid-resistant mutants with the small-colony-variant phenotype in Staphylococcus aureus” (2007)
Converted amounts (≈) assume the structure as drawn.

Columns and labels:
Format in all cases: functional
[1] = system: Staphylococcus aureus; experiment: Antibacterial activity against fusidic acid-resistant Staphylococcus aureus AH197 harboring Leu456Phe mutation in fusA gene after 18 to 24 hrs by Etest strip assay
Procedure, shortened: (§1)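 Mutants of lab strain 8325-4 were selected on LA with FA 2 μg/ml for 48 h at 37°C and purified on selective medium. For the MIC, one colony was suspended in 0.9% NaCl to 0.5 McFarland and swabbed onto Mueller-Hinton agar. An Etest strip was applied and plates were incubated at 37°C for 18–24 h until the lawn was evident.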

[2] = system: Staphylococcus aureus; experiment: Antibacterial activity against kanamycin-resistant Staphylococcus aureus AH362 (SCV-34) harboring TAA stop codon at nucleotide 282 in rplF gene after 18 to 24 hrs by Etest strip assay
Procedure, shortened: (§2)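 SCVs of a Rifr 8325-4 derivative were selected on LA with KAN at 8, 16 or 24 μg/ml for 48 h at 37°C. They were purified at the same KAN level and screened on LA plus FA 1 μg/ml.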

[3] = system: Staphylococcus aureus; experiment: Antibacterial activity against kanamycin-resistant and fusidic acid-susceptible Staphylococcus aureus AH420 harboring deletion of nucleotide 72-80 in rplF gene after 18 to 24 hrs by Etest strip assay
Procedure, shortened: (§3)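 Etest MIC: a single colony was suspended in 0.9% NaCl to 0.5 McFarland and swabbed over Mueller-Hinton agar. The strip was applied and plates were incubated at 37°C for 18 to 24 h until an SCV lawn grew.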

[4] = system: Staphylococcus aureus; experiment: Antibacterial activity against fusidic acid-resistant Staphylococcus aureus AH198 harboring Gly452Ser mutation in fusA gene after 18 to 24 hrs by Etest strip assay; procedure, shortened: as §1
[5] = system: Staphylococcus aureus; experiment: Antibacterial activity against kanamycin-resistant Staphylococcus aureus AH334 (SCV-6) harboring Thr436Ile mutation in fusA gene after 18 to 24 hrs by Etest strip assay; procedure, shortened: as §2
[6] = system: Staphylococcus aureus; experiment: Antibacterial activity against kanamycin-resistant Staphylococcus aureus AH378 (SCV-50) harboring -1 frameshift mutation at nucleotide 221 in rplF gene after 18 to 24 hrs by Etest strip assay; procedure, shortened: as §2
[7] = system: Staphylococcus aureus; experiment: Antibacterial activity against fusidic acid-resistant Staphylococcus aureus AH202 harboring CTG start codon at nucleotide 1 in rplF gene after 18 to 24 hrs by Etest strip assay; procedure, shortened: as §1
[8] = system: Staphylococcus aureus; experiment: Antibacterial activity against fusidic acid-susceptible wild type Staphylococcus aureus 8325-4 after 18 to 24 hrs by Etest strip assay
Procedure, shortened: (§4)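 The inoculum was a single colony suspended in 0.9% NaCl to 0.5 McFarland and swabbed over a Mueller-Hinton agar plate. An Etest gradient strip was then applied, and the plate was incubated at 37°C for 18 to 24 h until lawn growth was evident. MIC was read from the strip following the manufacturer's instructions.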

[9] = system: Staphylococcus aureus; experiment: Antibacterial activity against kanamycin-susceptible wild type Staphylococcus aureus AH001 after 18 to 24 hrs by Etest strip assay; procedure, shortened: as §4
[10] = system: Staphylococcus aureus; experiment: Antibacterial activity against kanamycin-resistant and fusidic acid-susceptible Staphylococcus aureus AH421 harboring Pro404Arg mutation in fusA gene after 18 to 24 hrs by Etest strip assay; procedure, shortened: as §3
[11] = system: Staphylococcus aureus; experiment: Antibacterial activity against kanamycin-resistant Staphylococcus aureus AH383 (SCV-55) harboring TAA stop codon at nucleotide 139 in rplF gene after 18 to 24 hrs by Etest strip assay; procedure, shortened: as §2
[12] = system: Staphylococcus aureus; experiment: Antibacterial activity against kanamycin-resistant Staphylococcus aureus AH357 (SCV-29) harboring TAA stop codon at nucleotide 301 in rplF gene after 18 to 24 hrs by Etest strip assay; procedure, shortened: as §2
[13] = system: Staphylococcus aureus; experiment: Antibacterial activity against kanamycin-resistant Staphylococcus aureus AH379 (SCV-51) harboring TAA stop codon at nucleotide 418 in rplF but gene after 18 to 24 hrs by Etest strip assay; procedure, shortened: as §2
[14] = system: Staphylococcus aureus; experiment: Antibacterial activity against kanamycin-resistant Staphylococcus aureus AH329 (SCV-1) harboring Arg659Cys mutation in fusA gene after 18 to 24 hrs by Etest strip assay; procedure, shortened: as §2
[15] = system: Staphylococcus aureus; experiment: Ratio of MIC for kanamycin-resistant Staphylococcus aureus harboring mutations in FusA gene to MIC for wild type kanamycin-susceptible Staphylococcus aureus AH001
[16] = system: Staphylococcus aureus; experiment: Antibacterial activity against fusidic acid-resistant Staphylococcus aureus AH190 harboring Arg464His mutation in fusA gene after 18 to 24 hrs by Etest strip assay; procedure, shortened: as §1
[17] = system: Staphylococcus aureus; experiment: Antibacterial activity against kanamycin-resistant and fusidic acid-susceptible Staphylococcus aureus AH291 harboring Arg659His mutation in fusA gene after 18 to 24 hrs by Etest strip assay; procedure, shortened: as §3
[18] = system: Staphylococcus aureus; experiment: Antibacterial activity against kanamycin-resistant Staphylococcus aureus AH347 (SCV-19) harboring Arg659Ser mutation in fusA gene after 18 to 24 hrs by Etest strip assay; procedure, shortened: as §2
[19] = system: Staphylococcus aureus; experiment: Antibacterial activity against fusidic acid-resistant Staphylococcus aureus AH193 harboring TAA stop codon at nucleotide 299 in rplF gene after 18 to 24 hrs by Etest strip assay; procedure, shortened: as §1
[20] = system: Staphylococcus aureus; experiment: Antibacterial activity against kanamycin-resistant Staphylococcus aureus AH352 (SCV-24) harboring -1 frameshift mutation at nucleotide 106 in rplF gene after 18 to 24 hrs by Etest strip assay; procedure, shortened: as §2
[21] = system: Staphylococcus aureus; experiment: Antibacterial activity against kanamycin-resistant and fusidic acid-susceptible Staphylococcus aureus AH288 harboring Gly617Asp mutation in fusA gene after 18 to 24 hrs by Etest strip assay; procedure, shortened: as §3
[22] = system: Staphylococcus aureus; experiment: Antibacterial activity against kanamycin-resistant Staphylococcus aureus AH380 (SCV-52) harboring -1 frameshift mutation at nucleotide 158 in rplF gene after 18 to 24 hrs by Etest strip assay; procedure, shortened: as §2
[23] = system: Staphylococcus aureus; experiment: Antibacterial activity against fusidic acid-resistant Staphylococcus aureus AH204 harboring deletion of nucleotide 203-231 in rplF gene after 18 to 24 hrs by Etest strip assay; procedure, shortened: as §1
[24] = system: Staphylococcus aureus; experiment: Antibacterial activity against kanamycin-resistant Staphylococcus aureus AH370 (SCV-42) harboring TAA stop codon at nucleotide 229 in rplF gene after 18 to 24 hrs by Etest strip assay; procedure, shortened: as §2
[25] = system: Staphylococcus aureus; experiment: Antibacterial activity against kanamycin-resistant Staphylococcus aureus AH390 (SCV-62) harboring +1 frameshift mutation at nucleotide 84 in rplF gene after 18 to 24 hrs by Etest strip assay; procedure, shortened: as §2
[26] = system: Staphylococcus aureus; experiment: Antibacterial activity against kanamycin-resistant Staphylococcus aureus AH392 (SCV-64) harboring -1 frameshift mutation at nucleotide 383 in rplF gene after 18 to 24 hrs by Etest strip assay; procedure, shortened: as §3
[27] = system: Staphylococcus aureus; experiment: Antibacterial activity against kanamycin-resistant Staphylococcus aureus AH332 (SCV-4) harboring Ala655Glu mutation in fusA gene after 18 to 24 hrs by Etest strip assay; procedure, shortened: as §2
[28] = system: Staphylococcus aureus; experiment: Antibacterial activity against fusidic acid-resistant Staphylococcus aureus AH206 harboring Arg464Ser mutation in fusA gene after 18 to 24 hrs by Etest strip assay; procedure, shortened: as §1
[29] = system: Staphylococcus aureus; experiment: Antibacterial activity against kanamycin-resistant Staphylococcus aureus AH384 (SCV-56) harboring -1 frameshift mutation at nucleotide 221 in rplF gene after 18 to 24 hrs by Etest strip assay; procedure, shortened: as §2
[30] = system: Staphylococcus aureus; experiment: Antibacterial activity against kanamycin-resistant Staphylococcus aureus AH348 (SCV-20) harboring TGA stop codon at nucleotide 244 in rplF gene after 18 to 24 hrs by Etest strip assay; procedure, shortened: as §2
[31] = system: Staphylococcus aureus; experiment: Antibacterial activity against fusidic acid-resistant Staphylococcus aureus AH209 harboring deletion of nucleotide 404-427 in rplF gene after 18 to 24 hrs by Etest strip assay; procedure, shortened: as §1

SMILES | MIC [1] [µg/mL] | MIC [2] [µg/mL] | MIC [3] [µg/mL] | MIC [4] [µg/mL] | MIC [5] [µg/mL] | MIC [6] [µg/mL] | MIC [7] [µg/mL] | MIC [8] [µg/mL] | MIC [9] [µg/mL] | MIC [10] [µg/mL] | MIC [11] [µg/mL] | MIC [12] [µg/mL] | MIC [13] [µg/mL] | MIC [14] [µg/mL] | fold change (FC) [15] | MIC [16] [µg/mL] | MIC [17] [µg/mL] | MIC [18] [µg/mL] | MIC [19] [µg/mL] | MIC [20] [µg/mL] | further results
CC(=O)O[C@H]1C[C@@]2(C)[C@@H](C[C@@H](O)[C@H]3[C@@]4(C)CC[C@@H](O)[C@@H](C)[C@@H]4CC[C@@]32C)/C1=C(\CCC=C(C)C)C(=O)O [FUSIDIC ACID] | 4 (≈ 7.74 µM) | 12 (≈ 23.2 µM) | 12 (≈ 23.2 µM) | 32 (≈ 61.9 µM) | 48 (≈ 92.9 µM) | 8 | 4 (≈ 7.74 µM) | 0.125 (≈ 0.242 µM) | 0.125 (≈ 0.242 µM) | 3 (≈ 5.81 µM) | 16 (≈ 31 µM) | 12 (≈ 23.2 µM) | 6 (≈ 11.6 µM) | 12 (≈ 23.2 µM) | 32 | 6 (≈ 11.6 µM) | 4 (≈ 7.74 µM) | 12 (≈ 23.2 µM) | 4 (≈ 7.74 µM) | 4 | MIC [21]: 6 µg/mL (≈ 11.6 µM); MIC [22]: 6 µg/mL; MIC [23]: 4 µg/mL (≈ 7.74 µM); MIC [24]: 8 µg/mL (≈ 15.5 µM); MIC [25]: 16 µg/mL; MIC [26]: 4 µg/mL; MIC [27]: 12 µg/mL (≈ 23.2 µM); MIC [28]: 6 µg/mL (≈ 11.6 µM); MIC [29]: 24 µg/mL; MIC [30]: 8 µg/mL (≈ 15.5 µM); MIC [31]: 4 µg/mL (≈ 7.74 µM)
NC[C@H]1O[C@H](O[C@H]2[C@H](O)[C@@H](O[C@H]3O[C@H](CO)[C@@H](O)[C@H](N)[C@H]3O)[C@H](N)C[C@@H]2N)[C@H](O)[C@@H](O)[C@@H]1O [KANAMYCIN] | 6 (≈ 12.4 µM) | 128 (≈ 264 µM) | 256 (≈ 528 µM) | 4 (≈ 8.26 µM) | 128 (≈ 264 µM) | 16 | 8 (≈ 16.5 µM) | 1.5 (≈ 3.1 µM) | 1.5 (≈ 3.1 µM) | 8 (≈ 16.5 µM) | 96 (≈ 198 µM) | 96 (≈ 198 µM) | 12 (≈ 24.8 µM) | 12 (≈ 24.8 µM) | 3 | 4 (≈ 8.26 µM) | 24 (≈ 49.5 µM) | 12 (≈ 24.8 µM) | 8 (≈ 16.5 µM) | 6 | MIC [21]: 16 µg/mL (≈ 33 µM); MIC [22]: 4 µg/mL; MIC [23]: 8 µg/mL (≈ 16.5 µM); MIC [24]: 8 µg/mL (≈ 16.5 µM); MIC [25]: 256 µg/mL; MIC [26]: 12 µg/mL; MIC [27]: 12 µg/mL (≈ 24.8 µM); MIC [28]: 6 µg/mL (≈ 12.4 µM); MIC [29]: 128 µg/mL; MIC [30]: 8 µg/mL (≈ 16.5 µM); MIC [31]: 8 µg/mL (≈ 16.5 µM)
